{
  "source": "paper PMC6226116",
  "about": "(Clinical and Translational Science, 2018)",
  "key": {"[1]": {"conditions": "cited from earlier work"}, "[2]": {"type": "in vivo, human"}, "[3]": {"conditions": "with tacrolimus; cited from earlier work"}, "[4]": {"conditions": "co‐administration of cyclosporine; cited from earlier work"}, "[5]": {"tested_on": "P‐gp", "conditions": "LLC‐PK1‐P‐gp cell monolayers; cited from earlier work"}, "[6]": {"conditions": "cited from earlier work", "remark": "listed apart in the source"}, "[7]": {"assay": "Cyclosporine and tacrolimus trough concentrations before the third dose", "type": "in vivo, human", "conditions": "tacrolimus 5 mg oral once daily, predose on day 3", "in_short": "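Healthy adult male volunteers (n=12) took each test compound orally once daily for 3 days in separate treatment periods (100 mg as soft gelatin capsules; 5 mg). They fasted from 10 h before to 2 h after dosing and avoided CYP-affecting medications. Blood was drawn immediately before the day-3 dose, processed by a certified clinical laboratory, and plasma concentrations were measured by validated LC-MS/MS.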"}, "[8]": {"conditions": "co‐administration with ketoconazole, humans"}, "[9]": {"conditions": "both, human, plasma, oral, 100 mg"}, "[10]": {"conditions": "in the presence of cyclosporine vs apixaban alone"}, "[11]": {"conditions": "in the presence of tacrolimus vs apixaban alone"}},
  "note": "Where two headings read alike, the source gives them in different places.",
  "data": [
    {"compound": "COc1ccc(-n2nc(C(N)=O)c3c2C(=O)N(c2ccc(N4CCCCC4=O)cc2)CC3)cc1", "note": "[Apixaban]", "values": [
      {"measurement": "increase in apixaban AUC", "setting": "[1]; administration with diltiazem", "result": 1.4, "unit": "fold"},
      {"measurement": "increase in apixaban C max", "setting": "[1]; administration with diltiazem", "result": 1.3, "unit": "fold"},
      {"measurement": "increase in apixaban AUC", "setting": "[1]; [8]", "result": "twofold"},
      {"measurement": "increase in apixaban C max", "setting": "[1]; [8]", "result": 1.6, "unit": "fold"},
      {"measurement": "CL/F", "setting": "[2]; apixaban 10 mg oral alone, arithmetic mean (SD) [minimum, maximum]", "result": 5.8, "unit": "L/h"},
      {"measurement": "T max", "setting": "[2]; apixaban with tacrolimus 5 mg daily for 3 days, median [minimum, maximum]", "result": "2.5 [1, 4] h"},
      {"measurement": "Vd/F", "setting": "[2]; [9]", "result": 45, "unit": "L"},
      {"measurement": "half-life", "setting": "[2]; [9]", "result": 6.8, "unit": "h"},
      {"measurement": "Tmax", "setting": "[2]; both, human, plasma, po, 10 mg", "result": 2.5, "unit": "h"},
      {"measurement": "Vd/F", "setting": "[2]; both, human, plasma, po, 10 mg", "result": 89, "unit": "L"},
      {"measurement": "half-life", "setting": "[2]; both, human, plasma, po, 10 mg", "result": 12.1, "unit": "h"},
      {"measurement": "GMR for apixaban AUC(0–tlast)", "setting": "[2]; [10]", "result": 120, "unit": "%"},
      {"measurement": "GMR for apixaban AUC(0–∞)", "setting": "[2]; [10]", "result": 119, "unit": "%"},
      {"measurement": "GMR for apixaban C max", "setting": "[2]; [10]", "result": 143, "unit": "%"},
      {"measurement": "GMR for apixaban AUC(0–tlast)", "setting": "[2]; [11]", "result": 78, "unit": "%"},
      {"measurement": "GMR for apixaban AUC(0–∞)", "setting": "[2]; [11]", "result": 77, "unit": "%"},
      {"measurement": "GMR for apixaban C max", "setting": "[2]; [11]", "result": 87, "unit": "%"},
      {"measurement": "increase in apixaban exposure", "setting": "[2]; with cyclosporine co-administration", "result": 20, "unit": "%"},
      {"measurement": "decrease in apixaban exposure", "setting": "[2]; with tacrolimus co-administration", "result": 22, "unit": "%"}
    ]},
    {"compound": "CC(C)c1c(C(=O)Nc2ccccc2)c(-c2ccccc2)c(-c2ccc(F)cc2)n1CC[C@@H](O)C[C@@H](O)CC(=O)O", "note": "[atorvastatin]", "values": [
      {"measurement": "impact on atorvastatin pharmacokinetics", "setting": "[3]", "result": "no impact"}
    ]},
    {"compound": "COc1cc2c(c(OC)c1OC)-c1ccc(OC)c(=O)cc1[C@@H](NC(C)=O)CC2", "note": "[colchicine]", "values": [
      {"measurement": "increase in colchicine AUC(0–∞)", "setting": "[4]", "result": 215, "unit": "%"},
      {"measurement": "increase in colchicine C max", "setting": "[4]", "result": 224, "unit": "%"}
    ]},
    {"compound": "CC(=O)N1CCN(c2ccc(OCC3COC(Cn4ccnc4)(c4ccc(Cl)cc4Cl)O3)cc2)CC1", "note": "(stereo not shown) [ketoconazole]", "values": [
      {"measurement": "inhibition of apixaban efflux", "setting": "[5]", "result": "extensively inhibited"}
    ]},
    {"compound": "COc1ccc2c(O[C@@H]3C[C@H]4C(=O)N[C@]5(C(=O)NS(=O)(=O)C6CC6)C[C@H]5/C=C\\CCCCN(C)C(=O)[C@@H]4C3)cc(-c3nc(C(C)C)cs3)nc2c1C", "note": "[simeprevir]", "values": [
      {"measurement": "increase in AUC(0‐24) of simeprevir", "setting": "[6]; with cyclosporine", "result": 5.8, "unit": "fold"},
      {"measurement": "increase in C max of simeprevir", "setting": "[6]; with cyclosporine", "result": 4.7, "unit": "fold"},
      {"measurement": "increase in AUC(0‐24) of simeprevir", "setting": "[6]; with tacrolimus", "result": 85, "unit": "%"},
      {"measurement": "increase in Cmax of simeprevir", "setting": "[6]; with tacrolimus", "result": 79, "unit": "%"}
    ]},
    {"compound": "C=CC[C@@H]1/C=C(\\C)C[C@H](C)C[C@H](OC)[C@H]2O[C@@](O)(C(=O)C(=O)N3CCCC[C@H]3C(=O)O[C@H](/C(C)=C/[C@@H]3CC[C@@H](O)[C@H](OC)C3)[C@H](C)[C@@H](O)CC1=O)[C@H](C)C[C@@H]2OC", "note": "[tacrolimus]", "values": [
      {"measurement": "trough concentration, mean (SD)", "setting": "[7]", "result": "3.8 (2.3) ng/mL"}
    ]}
  ]
}
